# Screening data: PubChem BioAssay, The Scripps Research Institute Molecular Screening Center
# TAAR1 antag: human TAAR1 antagonists, primary screen, Fluo-8 calcium fluorescence, CHO RD-HGA16 cells. antagonist. inhibition, % at 3 µM. Trace amine-associated receptor 1 (Homo sapiens), Q96RJ0. 360,000 compounds, 1.5% hits;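 active means inhibition above a per-plate cutoff, the mean inhibition of test compounds on that plate plus 3 SD, cut at about 49% in these data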;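 further: 0% = DMSO plus EC80 beta-PEA response and 100% = DMSO alone without agonist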
#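 Material: CHO RD-HGA16 cells bearing hTAAR1; compound dosing: one-point dosing, 3 µM nominal final; schedule: dye loading 75 min at 37 °C, then 30 min room temperature; measured by: calcium fluorescence with Fluo-8; control set: vehicle and agonist controls; replication: n of 1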
# V1R ag counter: agonists of human V1a receptor, primary screen, counter-screen for OXTR agonist project, fluorescence, CHO-V1R cells; Vasopressin V1a receptor (Homo sapiens), P37288; Fluo-8 calcium fluorescence, agonist mode; 0% DMSO, 100% 3 nM vasopressin; AID 2797, 2010; 320,000 compounds, 0.25% hits; activation, % at 3 µM;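 active means activation above the mean activation of all tested compounds plus 3 SD, per screening run, cut at about 20% in these data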;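 further: signal is peak over basal fluorescence ratio across a 100 second FLIPR read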
# TAAR1 ag: human TAAR1 agonists, primary screen, Fluo-8 calcium fluorescence, CHO RD-HGA16 cells; AID 624467, 2012; activation, % at 3 µM; Trace amine-associated receptor 1 (Homo sapiens), Q96RJ0; vehicle wells 0%, saturating PEA agonist 100%; 360,000 compounds, 0.99% hits;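 active means activation above the mean activation of all test compounds in the run plus 3 SD, cut at about 38% in these data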
#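 Signal – calcium-sensitive Fluo-8 signal, excitation 470-495, emission 515-575 nm · System – RD-HGA16 (CHO) cells co-expressing Gα16 and hTAAR1 · Incubation – 17-24 h seeding, 75 min 37 °C dye, 30 min RT · Compound dosing – 3 µM single concentration · Repeats – no replicates (n 1)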
# OXTR agonist: human OXTR agonists, primary screen, fluorescence, CHO-OTR cells, Fluo-8 calcium | Oxytocin receptor (Homo sapiens), P30559 | 320,000 compounds, 0.32% hits | Fluo-8 calcium fluorescence; normalized: DMSO 0%, oxytocin 100% | activation, % at 3 µM;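 active means activation above the mean of all tested compounds plus 3 SD, cutoff set per screening run, cut at about 20% in these data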;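 further: peak over basal fluorescence ratio from a 100 s FLIPR kinetic read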
# Target sequence (P30559 whole entry, looked up): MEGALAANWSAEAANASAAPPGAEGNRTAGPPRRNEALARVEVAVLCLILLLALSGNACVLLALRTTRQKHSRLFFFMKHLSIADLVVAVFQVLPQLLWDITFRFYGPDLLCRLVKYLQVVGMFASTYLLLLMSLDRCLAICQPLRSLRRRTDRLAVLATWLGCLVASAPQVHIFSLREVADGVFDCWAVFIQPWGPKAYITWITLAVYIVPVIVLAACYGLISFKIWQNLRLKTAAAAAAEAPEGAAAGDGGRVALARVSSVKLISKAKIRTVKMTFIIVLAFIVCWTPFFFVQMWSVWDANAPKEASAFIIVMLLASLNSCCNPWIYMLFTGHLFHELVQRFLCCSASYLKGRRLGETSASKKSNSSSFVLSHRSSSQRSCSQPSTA
# OXTR potentiator: human OXTR potentiators, primary screen, fluorescence, CHO-OTR cells, Fluo-8 calcium; Oxytocin receptor (Homo sapiens), P30559; Fluo-8 calcium fluorescence, potentiator mode; 0% = oxytocin EC15, 100% = EC100; activation, % at 3 µM; 320,000 compounds, 0.061% hits; AID 2445, 2010;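 active means activation above that plate's cutoff, the mean activation of tested compounds plus 3 SD, cut at about 6.6% in these data, passing the limit was not always enough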;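 further: 100% uses oxytocin at 75 nM as the full agonist control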
#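 Material: CHO-OTR cells, human receptor; compound dosing: single dose, 3.0 µM nominal final compound concentration; schedule: 6 min compound pre-incubation at room temperature, 100 s kinetic read; measured by: kinetic Fluo-8 calcium fluorescence; read-out basis: % activation vs EC15 and EC100 oxytocin; controls: EC15 oxytocin alone as 0%, 75 nM oxytocin as 100%; replicates: singlicate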
# TAAR1 ag conf: human TAAR1 agonists, retest of hits, confirmation, Fluo-8 calcium fluorescence, CHO RD-HGA16 cells; shares compounds with TAAR1 ag; scaled: DMSO 0%, maximal phenethylamine 100%; activation, % at 3 µM; 2,400 compounds, 82% hits; AID 651783, 2012;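 active means activation above a cutoff set at the run's mean compound activation plus 3 SD, cut at about 39% in these data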
# Ga16 ag counter: nonselective calcium mobilization agonists, CHO-Ga16 cells, counter-screen for hTAAR1 agonist project, cell-based, fluorescence, CHO-Ga16 parental line; shares compounds with TAAR1 ag; Fluo-8 calcium fluorescence; normalized to maximal ATP response, DMSO zero; activation, % at 3 µM; 2,400 compounds, 50% hits;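 active means activation above the run cutoff, the mean activation over all tested wells plus 3 SD, cut at about 12% in these data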;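 further: 0% = DMSO wells and 100% = maximal ATP response on the peak over basal ratio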
# TAAR1 desensitize: TAAR1 desensitization by agonist hits, confirmation, counter-screen for TAAR1 agonist project, cell-based, fluorescence, tachyphylaxis; shares compounds with TAAR1 ag; CHO RD-HGA16 hTAAR1, Fluo-8 calcium, beta-PEA response inhibition; inhibition, % at 3 µM; 2,400 compounds, 46% hits; AID 651951, 2012;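 active means inhibition above the run cutoff, the mean inhibition of all test compounds plus 3 SD, cut at about 49% in these data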;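 further: beta-PEA stimulus applied at its EC80; loss of beta-PEA calcium signal after compound pretreatment read as receptor desensitization; 0% = DMSO with beta-PEA at EC80 and 100% = DMSO alone without agonist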
# Ga16 nonsel ant: inhibition of ATP-evoked calcium response in CHO-Ga16 cells, counter-screen for TAAR1 agonist project, cell-based, fluorescence. shares compounds with TAAR1 ag. CHO-Ga16 ATP-induced calcium, Fluo-8 fluorescence. inhibition, % at 3 µM. 2,400 compounds, 39% hits;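 active means inhibition above the plate's mean compound inhibition plus 3 SD, computed per plate, cut at about 22% in these data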;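 further: 0% = EC80 ATP with DMSO and 100% = DMSO wells without ATP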
# * hit, by the source's call; . = not tested or not shown. Most compounds without a hit are left out; they make up all but 2.3% or so of the library.
SMILES,TAAR1 antag,V1R ag counter,TAAR1 ag,OXTR agonist,OXTR potentiator,TAAR1 ag conf,Ga16 ag counter,TAAR1 desensitize,Ga16 nonsel ant
CCc1ccc(C(=O)NCc2ccc(Cl)cc2)cc1,33,-1,65*,-2,-3,2,21*,8,15
CCOC(=O)c1c(NC(=O)CN2C(=O)NC(C)(c3ccc(OC(F)F)cc3)C2=O)sc(C)c1C (stereo unspecified),53*,20*,87*,27*,-11,98*,42*,86*,51*
Oc1ccc(C=NCC2COc3ccccc3O2)cc1 (stereo unspecified),.,1,.,0,-1,.,4,.,3
Cc1ccc2c(c1)N(CC(=O)NCC(C)c1ccccc1)C(=O)c1cccnc1O2 (stereo unspecified),47,-1,56*,-2,-6,74*,3,50*,10
COc1ccc(NC(=O)C[C@H]2C(=O)N(CCc3ccccc3)C[C@@H]2c2ccc(OC)cc2)cc1,6,.,21,.,.,.,.,.,.
COc1ccc2sc(-c3ccc(S(C)(=O)=O)cc3)c(C#CCO)c2c1,46,5,15,3,-6,.,.,.,.
CCCCCCCCN1C(=O)[C@H](CC(=O)NCCCN2CCCC2=O)C[C@@]2(C(=O)OCC)CCCC=C12,-33,.,1,.,.,.,.,.,.
Cc1ccc(OCC(=O)NNC(=S)NC(=O)c2ccc(Br)o2)c(C)c1,11,.,11,.,.,.,.,.,.
CN(C)Cc1csc(NC(=O)Nc2ccccc2Cc2ccccc2)n1,9,.,7,.,.,.,.,.,.
COc1ccccc1CCn1cnc(-c2ccc(F)cc2)c1C(C)C,19,.,5,.,.,.,.,.,.
COc1cc(/C=C(\C#N)c2nc3ccc(C)cc3[nH]2)c([N+](=O)[O-])cc1OC,7,-1,47*,5,-5,33,30*,-2,10
C=CC[C@H](CC(=O)NCCO)C(=O)NC[C@H](OC(=O)[C@@H](CC=C)Cc1ccc(F)cc1)c1ccccc1,29,0,9,-1,-4,.,.,.,.
CCCN1C(=O)S/C(=C\c2ccc(N3CCOCC3)o2)C1=O,40,7,56*,2,4,60*,53*,45,44*
O=C(CSC1=NS(=O)(=O)c2cc(Cl)ccc2N1)NCCc1ccccc1,80*,-1,104*,-1,-10,93*,0,86*,7
Cc1cc(C)c2nc(SCC(=O)NCCN3C(=O)CSC3=O)cc(C)c2c1,12,0,0,-1,-5,.,.,.,.
COc1ccc(-c2sc3ccccc3c2C#CCCO)cc1,19,0,-2,1,-10,.,.,.,.
COc1ccc(C(=O)CC(=O)C(=O)Nc2cccc([N+](=O)[O-])c2C)cc1,8,1,71*,0,-10,83*,62*,35,23*
CC(O)[C@H]1CNC(=S)N1CCc1cccc(F)c1 (stereo partly specified),3,0,4,0,6,.,.,.,.
